Results from ChEMBL document CHEMBL1914328, “Thiosemicarbazones derived from 1-indanones as new anti-Trypanosoma cruzi agents” (Bioorg Med Chem, 2011).

Assays:
[1] = Toxicity in human erythrocytes assessed as hemolysis at 25 uM after 24 hrs by spectrophotometry; assay type: cell-based, Erythrocyte; conditions: read-out: Activity
In short: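 Citrated human blood was washed repeatedly in ice-cold PBS and made into a 2% w/v suspension. It was mixed 1:1 with compound in PBS and incubated 24 h at 37 °C. Supernatant hemoglobin was read at 405 nm. Percent hemolysis = (A at 24 h − A at 0 h) / water-lysis A × 100. Water gave 100% lysis, PBS served as negative control. Run in quintuplicate.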

Trypanosoma cruzi [2] = experiment: Antitrypanosomal activity against Trypanosoma cruzi Tulahuen 2 epimastigotes assessed as inhibition of parasite growth at 25 uM after 5 days by spectrophotometric analysis; assay type: functional; conditions: Tulahuen 2, 120 h, read-out: GI
In short: (§1)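 Tulahuen 2 epimastigotes were grown in BHI-Tryptose with 5% fetal calf serum at 28 °C, harvested in late log phase and seeded at 2 × 10^6/mL. Compound came from DMSO stock (final DMSO ≤1%, vehicle control). A590 was read at day 0 and day 5, and % inhibition was taken against the control. IC50 was the concentration halving control absorbance. Values are the mean of three experiments.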

Trypanosoma cruzi [3] = experiment: Antitrypanosomal activity against Trypanosoma cruzi Tulahuen 2 epimastigotes assessed as inhibition of parasite growth after 5 days by spectrophotometric analysis; assay type: functional, organism-based; conditions: Tulahuen 2, 120 h; in short: as §1
[4] = Selectivity index, ratio of growth inhibition of Trypanosoma cruzi Tulahuen 2 epimastigotes at 25 uM to hemolysis of human erythrocytes at 25 uM
In short: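 This is a ratio of two values. One is the % epimastigote growth inhibition (A590, day 5 versus day 0, against a DMSO control). The other is the % erythrocyte lysis (A405 after 24 h at 37 °C, relative to water lysis). Both are measured at the same compound concentration.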

[5] = target: Cruzipain (Trypanosoma cruzi) (UniProt P25779); experiment: Inhibition of Trypanosoma cruzi cruzipain using Z-Phe-Arg-AMC as substrate at 100 uM preincubated for 5 mins before substrate addition measured after 10 mins by spectrofluorometry
In short: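 Cruzipain was preincubated 5 min at room temperature with compound in 50 mM PBS pH 7.3 or acetate buffer pH 5.3 containing 5 mM DTT. Z-Phe-Arg-AMC was then added. Fluorescence (ex 380/em 460 nm) was followed 10 min at room temperature. Final DMSO was ≤10%, the solvent-only control was used, and a reference thiosemicarbazone inhibitor was included. Values are means of at least three experiments.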

Chain of Cruzipain (Trypanosoma cruzi) (P25779 123-467 limits assumed): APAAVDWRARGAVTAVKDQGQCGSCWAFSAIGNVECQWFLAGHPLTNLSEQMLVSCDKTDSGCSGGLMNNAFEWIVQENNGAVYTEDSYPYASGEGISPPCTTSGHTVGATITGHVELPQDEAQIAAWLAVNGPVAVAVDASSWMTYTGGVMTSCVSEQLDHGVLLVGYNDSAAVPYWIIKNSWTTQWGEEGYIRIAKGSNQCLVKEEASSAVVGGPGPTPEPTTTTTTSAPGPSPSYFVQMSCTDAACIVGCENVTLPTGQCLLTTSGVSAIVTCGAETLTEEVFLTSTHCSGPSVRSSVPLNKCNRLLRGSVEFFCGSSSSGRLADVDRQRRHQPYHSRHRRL

SMILES | IC50 (Trypanosoma cruzi [3]) | inhibition [5] | hemolysis at 24 h, 25 µM [1] | inhibition of growth at 25 µM (Trypanosoma cruzi [2]) | Ratio [4]
NC(=S)N/N=C1\CCc2cc(Cl)ccc21 | > 50 µM |  | 0.1% | 1.7% | 170
NC(=S)N/N=C1\CCc2c1cccc2[N+](=O)[O-] | > 50 µM |  | 4.5% | 22% | 4.9
Cc1cc(Br)c(C)c2c1/C(=N/NC(N)=S)CC2 | 25 µM |  | 2.4% | 51% | 21.2
Cc1cc2c(c(C)c1Cl)/C(=N/NC(N)=S)CC2 | > 50 µM |  | 2.8% | 14.4% | 5.1
NC(=S)N/N=C1\CCc2ccc([N+](=O)[O-])cc21 | > 50 µM | 24% | 0.1% | 3.1% | 310
NC(=S)N/N=C1\CCc2cc(F)ccc21 | 8.3 µM |  | 0.2% | 84.2% | 421
COc1cc2c(cc1OC)/C(=N/NC(N)=S)CC2 | > 50 µM | 1.7% | 0.1% | 19% | 190
S=C(N/N=C1\CCc2ccccc21)Nc1ccccc1 | 7.7 µM |  | 2.7% | 69.6% | 25.8
CC1CS(=O)(=O)CCN1/N=C/c1ccc([N+](=O)[O-])o1 (centres undefined) [NIFURTIMOX] |  |  |  | 100% | 
Cc1cc2c(c(C)c1Cl)CC/C2=N\NC(N)=S | 7.8 µM |  | 0.1% | 83.7% | 837
COc1ccc2c(c1)CC/C2=N\NC(N)=S | 7.5 µM |  | 0.8% | 92.1% | 115.1
COc1ccc2c(c1)/C(=N/NC(N)=S)CC2 | 7.5 µM | 0% | 7.5% | 100% | 13.3
NC(=S)N/N=C1\CCc2ccccc21 | 18.6 µM |  | 0.2% | 80.8% | 404
S=C(N/N=C1\CCc2ccccc21)Nc1ccc(Cl)cc1 | 25 µM |  | 0.1% | 50.8% | 508
CC/C(=N\N=C(\N)S)c1cccc(Br)c1 |  | 100% |  |  | 

Now from value to compound, other results behind:

IC50 (Trypanosoma cruzi [3]) | inhibition [5] | SMILES | hemolysis at 24 h, 25 µM [1] | inhibition of growth at 25 µM (Trypanosoma cruzi [2]) | Ratio [4]
5.9 µM |  | Cc1ccc(NC(=S)N/N=C2\CCc3ccccc32)cc1 | 1.6% | 76% | 47.5
2.3 µM |  | NC(=S)N/N=C1\CCc2cc(Br)ccc21 | 2.4% | 98.8% | 41.2
1 µM | 0% | COc1cc2c(cc1OC)/C(=N/NC(=S)Nc1ccccc1)CC2 | 0.4% | 67.5% | 168.8
0.152 µM |  | C[C@@H]1[C@H](O)[C@@H](C)/C=C/C=C/C=C/C=C/C=C/C=C/C=C/[C@H](O[C@@H]2O[C@H](C)[C@@H](O)[C@H](N)[C@@H]2O)C[C@@H]2O[C@](O)(C[C@@H](O)C[C@@H](O)[C@H](O)CC[C@@H](O)C[C@@H](O)CC(=O)O[C@H]1C)C[C@H](O)[C@H]2C(=O)O [AMPHOTERICIN B] | 100% | 100% | 1
3 µM |  | COc1cc2c(cc1OC)/C(=N/NC(=S)Nc1ccc(C)cc1)CC2 | 4.2% | 77.7% | 18.5
6.2 µM | 9.8% | COc1cccc2c1CC/C2=N\NC(N)=S | 1% | 84.2% | 84.2
4 µM |  | Cc1cccc2c1CC/C2=N\NC(N)=S | 0.1% | 98.5% | 985
1.8 µM | 61% | COc1ccc2c(c1OC)CC/C2=N\NC(N)=S | 0.1% | 98.9% | 989
4.3 µM |  | Cc1cc(C)c2c(c1)CC/C2=N\NC(N)=S | 0.1% | 66.5% | 665
5.7 µM |  | Cc1cc(C)c2c(c1Br)CC/C2=N\NC(N)=S | 7.7% | 100% | 12.9
1 µM | 67% | COc1cc2c(cc1OC)/C(=N/NC(=S)Nc1ccc(Cl)cc1)CC2 | 0.1% | 77% | 770
3.6 µM |  | Cc1ccc2c(c1)CC/C2=N\NC(N)=S | 0.5% | 100% | 200
